This is one part of a sample in which hits are shown more often than they occur.
S1P4 agonist = human S1P4 receptor agonism; activation, % at 4.98 µM; hit rate 0.35% among 220,000; O95977; S1P4-expressing cell line, agonist reporter assay; in the data active = activation above about 11%;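 also: 0% = DMSO vehicle and 100% = reference agonist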
S1P3 antag = blocks the human S1P3 receptor; inhibition, % at 4.98 µM; Q99500; hit rate 0.27% among 170,000; CHO S1P3 NFAT-BLA reporter, FRET fluorescence, antagonist mode;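 active = inhibition above the plate cutoff, the mean inhibition of test wells on that plate plus 3 SD, cut at about 28% in these data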;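 also: cells challenged with S1P at its EC80 of 0.8 µM; blue over green emission ratio from cleaved BLA substrate after 4 h stimulation; 0% = S1P-stimulated wells and 100% = unstimulated DMSO-only wells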
Mdm2 ligase inh = blocks human Mdm2 ubiquitin ligase activity | signal enhancement, % at 5 µM | hit rate 0.11% among 210,000 | Q00987 | cell-based MDM2 ubiquitination luciferase reporter, 2 h; 0 = plate control, 100 = twice control, blank-subtracted;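 active = signal enhancement of 30% or more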;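 also: luminescence tracks abundance of the self-degrading MDM2-luciferase fusion protein; higher signal means inhibition of MDM2 E3 ligase activity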
Target sequence (Q00987 whole entry, looked up, the tested form may be a part): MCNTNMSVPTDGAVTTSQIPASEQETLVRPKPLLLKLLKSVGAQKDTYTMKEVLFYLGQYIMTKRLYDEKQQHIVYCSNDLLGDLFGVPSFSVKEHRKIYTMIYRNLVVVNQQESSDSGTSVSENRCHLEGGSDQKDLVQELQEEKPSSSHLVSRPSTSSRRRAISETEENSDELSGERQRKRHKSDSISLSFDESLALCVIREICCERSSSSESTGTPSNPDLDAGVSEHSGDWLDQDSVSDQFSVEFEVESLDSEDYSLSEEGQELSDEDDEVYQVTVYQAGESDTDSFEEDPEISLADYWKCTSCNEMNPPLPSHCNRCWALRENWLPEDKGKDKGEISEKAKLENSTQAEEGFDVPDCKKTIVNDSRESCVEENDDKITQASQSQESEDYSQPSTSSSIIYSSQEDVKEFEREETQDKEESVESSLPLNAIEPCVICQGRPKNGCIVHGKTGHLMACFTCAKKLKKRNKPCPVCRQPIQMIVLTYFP
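system = mammalian cells stably expressing self-ubiquitinating, self-degrading MDM2 E3–luciferase fusion | quantity = 2000 cells per well seeded | incubation = 4 h cell settling then 2 h compound exposure, 37 °C | signal = SteadyLite luminescence, 15 min reagent step | benchmarks = plate control and blank wells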
S1P4 antagonist = blocks the human S1P4 receptor; O95977; S1P4-expressing cells, antagonist mode, reporter read-out; inhibition, % at 4.98 µM; hit rate 0.26% among 220,000; AID 1510; in the data active = inhibition above about 29%;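 also: 0% = wells stimulated with agonist and 100% = vehicle wells without agonist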
Lmaj promast = reduces viability of Leishmania major promastigotes. resazurin fluorescence viability. inhibition, % at 10 µM. hit rate 9% among 200,000. AID 1063; in the data active = inhibition above about 50%;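 also: promastigotes grown with compound for 44 hours at 28 °C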
* = called active by the depositor.

Cc1cc2ncn(C(=O)c3ccc4c(c3)OCO4)c2cc1C was read as S1P4 agonist 1, S1P3 antag -3, Mdm2 ligase inh -5, S1P4 antagonist 1 and Lmaj promast -7.
`COc1ccc(N2CCN(C(=O)C3CCC(Cn4c(=S)[nH]c5ccccc5c4=O)CC3)CC2)cc1` (stereo not given) gave S1P4 agonist 2, Mdm2 ligase inh -8, S1P4 antagonist -20 and Lmaj promast 99*.
Screening CSc1nnc(C)c(=O)n1COC(=O)/C=C/c1ccccc1 returned S1P4 agonist -1, S1P3 antag -5, Mdm2 ligase inh -10, S1P4 antagonist 13 and Lmaj promast 4.
Screening Cc1ccccc1Nc1nc(N)c2ccccc2n1 returned S1P4 agonist 1, S1P3 antag -13, Mdm2 ligase inh -37, S1P4 antagonist -4 and Lmaj promast 96*.
Screening Cc1ccc(S(=O)(=O)N2CCN(S(=O)(=O)c3ccc(C)cc3)C2c2ccccc2)cc1 returned S1P4 agonist -2, Mdm2 ligase inh -15, S1P4 antagonist 0 and Lmaj promast 19.
For CSc1nc(N)nc(N(C)C)n1 the results were S1P4 agonist 0, S1P3 antag 2, Mdm2 ligase inh -10 and S1P4 antagonist 5.
`CCN(CC)S(=O)(=O)c1ccc(C)c(NC(=O)CN2CCN(Cc3ccccc3)CC2)c1` gave S1P4 agonist 1, S1P3 antag -4 and S1P4 antagonist -14.
For O=c1oc2ccc3ccccc3c2cc1-c1nc2ccccc2o1 the results were S1P4 agonist -1, S1P4 antagonist 12 and Lmaj promast 100*.
Cc1ccc(C(=O)c2oc3nc(C)cc(C)c3c2N)cc1 was read as S1P4 agonist 0, Mdm2 ligase inh -82, S1P4 antagonist -4 and Lmaj promast 64*.
For CCOc1cc(C2C(C#N)=C(N)OC(C)=C2C(C)=O)c(Br)c(Br)c1OC(C)C (stereo not given) the results were S1P4 agonist 1, S1P4 antagonist -16 and Lmaj promast 64*.
`CCCCN(C(=O)c1ccc(Cl)c(S(=O)(=O)N2CCOCC2)c1)c1c(N)n(CCC)c(=O)[nH]c1=O` gave S1P4 agonist 1, S1P3 antag 6 and S1P4 antagonist -5.
For Cn1c(=O)c2c(nc(SCC(=O)NC3CCCCC3)n2C)n(C)c1=O the results were S1P3 antag -4.
Screening COC(=O)c1ccc(NC(=O)CSC2=Nc3ccccc3C3CC=NN23)cc1 (stereo not given) returned S1P4 agonist 0, Mdm2 ligase inh 0, S1P4 antagonist 5 and Lmaj promast 55*.
For Cc1ccc(CN(C)C(=O)c2ccc3c(c2)NC(=O)CS3)o1 the results were S1P4 agonist 0, S1P3 antag -8 and S1P4 antagonist -6.
For CCCCCC#CCC#CCC#CCC#CCCCC(=O)O the results were S1P4 agonist 2, S1P3 antag 8, S1P4 antagonist -22 and Lmaj promast 84*.
For COc1ccc(S(=O)(=O)N2CCOCC2)cc1NC(=O)CN1CCC(Cc2ccccc2)CC1 the results were S1P4 agonist -1, S1P3 antag -1, Mdm2 ligase inh -14, S1P4 antagonist -15 and Lmaj promast 99*.
`N#CC(C#N)=C1NC2(CCCC2)Cc2ccccc21` gave S1P4 agonist 2, S1P3 antag 3, Mdm2 ligase inh -1, S1P4 antagonist -32 and Lmaj promast 85*.
`COc1ccc(/C=N/NC(=O)c2ccccc2F)cc1CN1CCN(c2ccc(F)cc2)CC1` gave S1P4 agonist 0, S1P3 antag 10, Mdm2 ligase inh -11, S1P4 antagonist -5 and Lmaj promast 67*.
`COc1cc(NC(=O)CN2C(=O)NC(c3ccccc3)(c3ccccc3)C2=O)c(C)cc1[N+](=O)[O-]` gave S1P4 agonist -1, S1P3 antag 1, S1P4 antagonist -6 and Lmaj promast 5.
`COc1ccc2c(C(=O)CCl)c[nH]c2c1` gave S1P4 agonist 0, S1P3 antag -7 and S1P4 antagonist -4.
For CC(=O)NC1=NN(C(C)=O)C(c2ccc(F)cc2)S1 (stereo not given) the results were S1P4 agonist 3, S1P3 antag -15, Mdm2 ligase inh -3, S1P4 antagonist -14 and Lmaj promast 3.
`O=C(NCC1(c2ccccc2)CCCC1)c1cccc(Br)c1` gave S1P4 agonist 0, Mdm2 ligase inh -7, S1P4 antagonist -29 and Lmaj promast 11.
For Cc1cc(C)cc(NC(=O)CC23CC4CC(C2)CC(n2nnc(C)n2)(C4)C3)c1 the results were S1P4 agonist 0, S1P3 antag -2, Mdm2 ligase inh 2, S1P4 antagonist -10 and Lmaj promast 46.
For CCN(c1ccccc1)S(=O)(=O)c1ccc(Oc2ccc(-n3ccnc3)cc2)nc1 the results were S1P4 agonist 0, S1P3 antag -40, Mdm2 ligase inh -2, S1P4 antagonist 18 and Lmaj promast 76*.
For CNc1nc(-c2ccccn2)nnc1-c1ccccc1 the results were S1P4 agonist -1, Mdm2 ligase inh -3, S1P4 antagonist 5 and Lmaj promast 99*.
O=[N+]([O-])c1ccc(N2CCN(Cc3ccccc3)CC2)c(S(=O)(=O)N2CCOCC2)c1 was read as S1P4 agonist 3, Mdm2 ligase inh -8, S1P4 antagonist -7 and Lmaj promast 93*.
`CCOc1ccc(NC(=O)c2ccc(NC(=O)c3cn4c5c(c(N6CCN(C)CC6)c(F)cc5c3=O)OCC4C)cc2)cc1` (stereo not given) gave S1P4 agonist 0, S1P3 antag -15, Mdm2 ligase inh -10, S1P4 antagonist 2 and Lmaj promast 93*.
`Cc1ccc2nc(NCc3ccccc3)[nH]c2c1` gave S1P4 agonist 3, Mdm2 ligase inh -15, S1P4 antagonist -4 and Lmaj promast 65*.
For O=C(N/N=C/c1ccccn1)c1cc(-c2ccc(Br)cc2)nc2ccccc12 the results were S1P4 agonist 0, S1P3 antag 1, Mdm2 ligase inh -35 and S1P4 antagonist 13.
For CC[n+]1c(/C=C/N(C)c2ccccc2)oc2ccccc21 the results were S1P4 agonist 2, S1P3 antag -6, Mdm2 ligase inh -23, S1P4 antagonist -6 and Lmaj promast 100*.

Screening results from PubChem BioAssay.
